Published values collected from several papers.
Medium: plasma

| Compound | system | conditions | AUC(0-t) |
| --- | --- | --- | --- |
| C1=C/COCc2cc(ccc2OCCN2CCCC2)Nc2nccc(n2)-c2cccc(c2)COC/1 | male Sprague-Dawley rat | oral, 36 mg/kg | 3.12 µg·h/mL |
| C[C@@]12C[C@@]3(O)O[C@@H](O1)[C@]1(COC(=O)c4ccccc4)[C@H]3C[C@@]12O[C@@H]1O[C@H](CO)[C@@H](O)[C@H](O)[C@H]1O | male Sprague-Dawley rat | oral, 80 mg/kg | 0.00374 µg·h/mL |
| CCOc1c([C@H](C)n2nc(C)c3c(N)ncnc32)cc(Cl)c(F)c1[C@@H]1CNC(=O)C1 | male Sprague-Dawley rat | oral, 2 mg/kg, single dose | 4.58 µg·h/mL |
| COc1ccc(N(Cc2csc(-c3ccccc3)n2)C(=O)CCCCCC(=O)NO)cc1 | female Sprague-Dawley rat | intravenous, 5 mg/kg | 0.0299 µg·h/mL |
| CCCCC(=O)Nc1ccc(-c2ccc3ncn(CCC)c(=O)c3c2)cn1 | male rat | oral, 10 mg/kg | 1.2 µg·h/mL |
| COc1cc(-c2cc(C(C)=O)n3ccccc23)c(OC)cc1Cn1ccnc1 | male Sprague-Dawley rat | oral, 5 mg/kg | 2.15 µg·h/mL |
| Cn1c(=O)c2[nH]cnc2n(C)c1=O | male Sprague-Dawley rat | intravenous, 11.25 mg/kg | 24.9 µg·h/mL |
| CC[C@@H]([C@H](C)O)n1ncn(-c2ccc(N3CCN(c4ccc(OC[C@@H]5CO[C@@](Cn6cncn6)(c6ccc(F)cc6F)C5)cc4)CC3)cc2)c1=O | Sprague-Dawley rat | oral, 40 mg/kg | 6.55 µg·h/mL |
| Nc1ccn([C@@H]2O[C@H](CO)[C@@H](O)C2(F)F)c(=O)n1 | male Sprague-Dawley rat | intraperitoneal, 5 mg/kg | 22.9 µg·h/mL |
| CCCCCCCCCC(=O)N[C@@H](Cc1c[nH]c2ccccc12)C(=O)N[C@H](CC(N)=O)C(=O)N[C@@H](CC(=O)O)C(=O)N[C@@H]1C(=O)NCC(=O)N[C@@H](CCCN)C(=O)N[C@@H](CC(=O)O)C(=O)N[C@H](C)C(=O)N[C@@H](CC(=O)O)C(=O)NCC(=O)N[C@H](CO)C(=O)N[C@@H]([C@H](C)CC(=O)O)C(=O)N[C@@H](CC(=O)c2ccccc2N)C(=O)O[C@@H]1C | male Wistar rat | subcutaneous, 125 mg/kg, single dose | 2450 µg·h/mL |
| CNC(=O)c1cc(Oc2ccc(NC(=O)Nc3ccc(Cl)c(C(F)(F)F)c3)cc2)ccn1 | male Sprague-Dawley rat | oral, 100 mg/kg, single dose | 17.7 µg·h/mL |
| O=C1CCC(N2Cc3cc(C4CCN(Cc5ccccc5)CC4)ccc3C2=O)C(=O)N1 (centres unmarked) | male Sprague-Dawley rat | oral, 3 mg/kg | 0.336 µg·h/mL |
| Cc1ccc2c(c1)C(=O)[C@]1(O)CCN(c3ccc4nc(C)ccc4c3)C1=N2.Cl | female rat | subcutaneous, 40 mg/kg, multiple doses, once daily | 17 µM·h |
| COc1nc(-c2cccc(-c3ccccc3)c2C)ccc1CNCCNC(=O)CCCCCCCCCCC(=O)N1CCN(CCNC(=O)c2cc3c(=O)n4cccc(C)c4nc3n(CCc3cccs3)c2=N)CC1 | male Sprague-Dawley rat | oral, 40 mg/kg | 0.257 µg·h/mL |
| C[C@H]1Oc2cc(cnc2N)-c2c(nn(C)c2C#N)CN(C)C(=O)c2ccc(F)cc21 | male Sprague-Dawley rat | oral, 10 mg/kg | 3.16 µg·h/mL |
| CONC(=O)c1cccc2c1cc(C)n2-c1nc2c(c(NCc3ccccc3)n1)CCCN2 | male Sprague-Dawley rat | oral, 10 mg/kg, single dose | 0.0238 µg·h/mL |
| CC(=O)O[C@@H]1CC[C@@]2(C)[C@@H](CC[C@]3(C)[C@@H]2C(=O)C=C2[C@@H]4[C@@H](C)[C@H](C)CC[C@]4(C)CC[C@]23C)[C@@]1(C)C(=O)O | female Wistar rat | oral, 1 mg/kg, single dose | 40.9 µg·h/mL |
